In PubChem BioAssay AID493091 (Sanford-Burnham Center for Chemical Genomics, 2011):
About 3,000 (0.88%) of roughly 340,000 compounds were called active.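 Rule for the calls: active = inhibition above about 50% at 20 µM (limit read from the data); inactive = the rest.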 The entries come from a sample that favours actives as a whole.

The compounds below were run against Carboxy-terminal domain RNA polymerase II polypeptide A small phosphatase 1 (Homo sapiens) (UniProt Q9GZU7) (assay: Scp-1 phosphatase inhibitors, primary screen, biochemical, colorimetric, uHTS (AID 493091;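 note: plate controls were DMSO wells with enzyme for no effect and wells lacking enzyme for full effect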)). Conditions: Recombinant Scp1, phosphopeptide, malachite green phosphate absorbance; at 20 µM; stronger effect = higher value.
Sequence of Carboxy-terminal domain RNA polymerase II polypeptide A small phosphatase 1 (Homo sapiens) (Q9GZU7 76-261 limits assumed): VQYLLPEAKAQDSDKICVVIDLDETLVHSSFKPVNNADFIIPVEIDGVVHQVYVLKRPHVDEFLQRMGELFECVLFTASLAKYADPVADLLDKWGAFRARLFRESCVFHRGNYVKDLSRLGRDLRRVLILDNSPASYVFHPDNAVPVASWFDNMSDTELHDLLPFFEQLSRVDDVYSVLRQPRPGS
Procedure, shortened: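 Test system: SCP-1 phosphatase catalytic domain, residues 76-261; measured by: colorimetric phosphate reagent with accelerator and stabiliser, absorbance at 630 nm; timing: enzyme reaction 45 min at room temperature, colour 5 min, stabilisation 30 min; also added: Phosphorylated 17-residue peptide substrate; compound dosing: one concentration, 20 µM, with 1.0% DMSO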

Compound | inhibition
N#CCC(=O)N/N=C/c1ccc(SCC(=O)Nc2ccccc2)o1 | -8.26% (inactive)
O=C(Nc1cccnc1Oc1ncnc2cc(Cl)ccc12)c1ccc(F)cc1 | -6.88% (inactive)
O=C(CCC1CCCN(C(=O)Cc2ccc(F)cc2)C1)N1CCN(c2ccccn2)CC1 (configuration not stated) | -6.06% (inactive)
Cc1ccc(C(=O)NNC(=O)c2cc3cc4ccccc4nc3s2)cc1 | 83.1% (active)
CC(C)(C)c1cc2cccnc2n1Cc1cccc(F)c1 | -1.78% (inactive)
O=C(CN1CCCCC1)NC(=O)Nc1ccccc1F | 1.25% (inactive)
O=C(Nc1cccc(F)c1)[C@@H]1CCCN1 | 67.8% (active)
COc1cc(C2C3=C(CCCC3=O)OC3=C2C(=O)CCC3)ccc1OCC(=O)Nc1ccccc1 | 4.63% (inactive)
COc1ccc(N2CCN(C(=O)CSc3nc4cc(OC)c(OC)cc4cc3C#N)CC2)cc1 | 67.5% (active)
Cc1ccc(NC(=O)COc2ccc(/C=N\NC(=O)c3cccnc3)cc2)cc1C | 73% (active)
Cc1ccnc(-n2sc3ccccc3c2=O)n1 | 70.8% (active)
CC1CCCCC1NC(=O)C1CCCN1S(=O)(=O)c1cccc2nsnc12 (configuration not stated) | -9.08% (inactive)
CCOC(=O)c1sc(NC(=O)CSc2nc(C)cc(C(F)(F)F)n2)c(C#N)c1C | -3.8% (inactive)
CC(NC(=O)COc1ccc(-c2ccccc2)cc1)C1CCCO1 (configuration not stated) | -2.02% (inactive)
CCN1/C(=C\c2ccc3ccccc3[n+]2CC)Sc2cc(C)ccc21 | 21.8% (inactive)
Cc1nnc(SCc2ccc(C(=O)c3ccc(Cl)cc3)o2)n1-c1ccccc1 | 7.29% (inactive)
Cc1ccc(CNC(=O)C2CCCN2C(=O)NCc2ccccc2)cc1 (configuration not stated) | -7.83% (inactive)
COc1ccc2c(C)c(CCC(=O)NC3CC3)c(=O)oc2c1C | -1.31% (inactive)
Cc1ccc(C(=O)NNc2ncnc3ccccc23)cc1 | 5.78% (inactive)
CC[n+]1c(C)n(-c2ccccc2)c2ccc(NC(C)=O)cc21 | 59.6% (active)
O=C(CSc1nc2ccccc2c(=O)[nH]1)Nc1nc(-c2ccc(Br)cc2)cs1 | 3.75% (inactive)

Compound | inhibition
COC(=O)c1cccc(NC(=O)c2cccc(N3C(=O)CCC3=O)c2)c1 | -7.64% (inactive)
O=c1c2ccccc2oc2nc(C3CCCCC3)n(Cc3ccco3)c(=O)c12 | -2.2% (inactive)
CNc1[nH]ncc1[N+](=O)[O-] | -7.97% (inactive)
C/C=C\C=C\C(=O)N1CC2(CC(c3cccc(NC(=O)/C(C)=C\C)c3)=NO2)C[C@H]1C(N)=O (some centres not stated) | 34.8% (inactive)
C=CCn1c(=S)[nH]c2nc3c(cc2c1=O)COC(C)(C)C3 | -8.72% (inactive)
CSc1nc(-c2ccco2)nn1C(=O)c1ccccc1Cl | -10.4% (inactive)
C[C@H](CO)N1C[C@H](C)[C@@H](CN(C)C(=O)Nc2ccc3c(c2)OCO3)Oc2c(cccc2N(C)C)C1=O | 38.7% (inactive)
C[C@H](CO)N1C[C@H](C)[C@H](CN(C)C(=O)Nc2ccc(C(F)(F)F)cc2)Oc2c(NC(=O)c3ccncc3)cccc2C1=O | 88% (active)
Cc1ccc2cc(/C=N/Nc3ccc(C(=O)O)cc3)c(Cl)nc2c1 | 0.89% (inactive)
N/C(=N\OC(=O)c1ccc2c(c1)OCO2)c1ccc(Br)cc1 | -3.74% (inactive)
O=C(CCc1ccc(S(=O)(=O)N2CCOCC2)cc1)Nc1ccc2ccccc2c1 | -11.8% (inactive)
Cc1nnc(SCC2=C(C(=O)O)N3C(=O)C(NC(=O)Cn4nc(C)c(Cl)c4C)C3SC2)s1 (configuration not stated) | 14.4% (inactive)
O=C(COc1ccccc1)Nc1ccc(N2CCN(C(=O)c3cccs3)CC2)cc1 | -5.15% (inactive)
COc1ccc(CNS(=O)(=O)c2cc(-c3cc(C)no3)ccc2C(C)C)cc1 | -11% (inactive)
COC(=O)CSc1ccc2nnc(CCNS(=O)(=O)c3ccc(C)cc3)n2n1 | -10.5% (inactive)
CCC(C)N1CC(=O)N2Cc3[nH]c4ccccc4c3C[C@H]2C1=O (some centres not stated) | -3.96% (inactive)
CCCOc1ccc(C(=O)C(CCC(CNCC)C(=O)c2ccc(OCCC)cc2)CNCC)cc1 (configuration not stated) | 10.4% (inactive)
COc1ccc(/C(O)=C2/C(=O)C(=O)N(c3nc(C)c(C)s3)C2c2ccco2)cc1 (configuration not stated) | -0.42% (inactive)
CC(C)(CNC(=O)CNC(=O)C1CCCCC1)N1CCOCC1 | -8.57% (inactive)
CCn1ncc(C2=NOC(C(=O)Nc3ccccc3C(=O)OC)C2)c1C (configuration not stated) | -6.5% (inactive)
CSCCC(NS(=O)(=O)c1ccc(C)cc1)C(=O)N1CCCC1 (configuration not stated) | -0.76% (inactive)

Compound | inhibition
Cc1ccc(C(=O)Nc2nc(N)n(-c3ccccc3)n2)cc1 | -3.84% (inactive)
C#CCOc1ccc(/C=C2/C(=O)NN(c3ccccc3)C2=O)cc1OC | -4.73% (inactive)
O=C(O)c1ccccc1-c1ccccc1C(=O)NCc1cccnc1 | -6.94% (inactive)
CCn1c(=O)n(CC)c2cc(N3CCCC3)c(NC(=O)c3ccccc3Br)cc21 | -2.26% (inactive)
CS(=O)(=O)C1=NN2C(=N)/C(=C\c3ccc(OCCOc4ccccc4)cc3)C(=O)N=C2S1 | 50.3% (active)
Cc1ccc(/C=C/C(=O)Nc2ccc([N+](=O)[O-])c(NC(=O)/C=C/c3ccc(C)o3)c2)o1 | 53.2% (active)
Cc1nnc(CN(C)Cc2cn[nH]c2-c2ccc(-c3ccccc3)cc2)o1 | -5.39% (inactive)
COc1ccccc1NC(=O)CCC(=O)OC(C)C(=O)c1ccccc1 (configuration not stated) | -10.3% (inactive)
Cc1ccc(S(=O)(=O)NCCC(=O)NNC(=O)C2COc3ccccc3O2)cc1 (configuration not stated) | -1.94% (inactive)
Cc1c(OC(C)C(=O)N[C@@H](Cc2ccccc2)C(=O)O)ccc2c3c(c(=O)oc12)CCCC3 (some centres not stated) | 4.1% (inactive)
Cn1c(=O)c2cc(S(=O)(=O)NCCC(=O)Nc3ccc(F)cc3F)ccc2n(C)c1=O | -3.26% (inactive)
O=C(Nc1cc2c3c(c1)CC(=O)N3CCC2)c1ccccc1F | -6.14% (inactive)
CN(C(=O)COC(=O)c1cc(-c2ccco2)nc2ccccc12)C1CCS(=O)(=O)C1 (configuration not stated) | 88.8% (active)
CN(c1ccccc1)S(=O)(=O)c1ccc(Cl)c(C(=O)OCC(=O)N2CCOCC2)c1 | -10.4% (inactive)
Cc1ccc(C(=O)OCC(=O)NCc2ccc3c(c2)OCO3)s1 | -4.92% (inactive)
Cc1ccccc1CSc1nnc(-c2ccccn2)n1N | -3.67% (inactive)
CCOc1ccc(N(CC(=O)OC)S(=O)(=O)c2c(C)noc2C)cc1 | -4.21% (inactive)
O=S(=O)(Nc1ccccc1Cl)c1cccc2nsnc12 | 67% (active)
CC(=O)Nc1ccc(S(=O)(=O)NC(C)C(=O)OCCOc2ccc(F)cc2)cc1 (configuration not stated) | -7.64% (inactive)
Cc1ccc(C(=O)COC(=O)CCN2C(=O)C3C4CC(C(Br)C4Br)C3C2=O)cc1 (configuration not stated) | -7.42% (inactive)
